# Experimental data: paper PMC2926617 (Nucleic Acids Research, 2010)
# Positions count from the first letter of the chain named. Where two headings read alike, the source gives them in different places.
# T1: CarS (Myxococcus xanthus, UniProt Q06911)
# T1 sequence (Q06911 1-111): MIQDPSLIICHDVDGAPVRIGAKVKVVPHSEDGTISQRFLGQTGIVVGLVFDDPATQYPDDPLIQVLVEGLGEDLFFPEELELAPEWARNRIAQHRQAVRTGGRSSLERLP
# B1: CarA R15 to A: CarA with R15 mutated to A (ref 10) (protein, UniProt Q50899 1-288, looked up, variant R15A)
# HTH-type transcriptional …: MTLRIRTIARMTGIAEATLRAWERRYGFPRPLRSEGNNYRVYSREEVEAVRRVARLIQEEGLSVSEAIAQVKTEPPREQPEAERLRERFWSSVGALEGDEVTRVLDDAQTVMDVEAYCDGFLLPLLREMGVRLDVAREHLASALIRQRLRQVYDALSPAPAGPRALLACPSGDHHEGGLLVLGIHLKRKGWRVTMLGADTPAAALQGACVQVRPDVVALSFVRARAPEEFASVLEDALRACAPFPVVVGGLGAREHLKAIFSLGAQYAESSEELVAIWNQVRNAQNRP
# B2: R20′ to A: CarA with R20 mutated to A (ref 10) (protein, UniProt Q50899 1-288, looked up, variant R20A)
# HTH-type transcriptional …: B1 HTH-type transcriptional … with A15R, R20A
# B3: CarS1, functional truncated form of CarS (lacking the last 25 residues) (domain or fragment)
# chain: MIQDPSLIICHDVDGAPVRIGAKVKVVPHSEDGTISQRFLGQTGIVVGLVFDDPATQYPDDPLIQVLVEGLGEDLFFPEELELAPE
# B4: CarHNt: CarH N-terminal DNA-binding domain (protein)
# chain: MAERTYRINIAAELAGVRVELIRAWERRYGVLTPRRTPAGYRAYTDRDVAVLKQLKRLTDEGVAISEAAKLLPQLMEGLE
# modifications: left off: H6, end not stated, cleaved
# B5: CarANt, N-terminal DNA-binding domain of CarA (domain or fragment, Myxococcus xanthus)
# chain: MTLRIRTIARMTGIREATLRAWERRYGFPRPLRSEGNNYRVYSREEVEAVRRVARLIQEEGLSVSEAIAQVKTEPPRE
# B6: CarS antirepressor (natural protein, Myxococcus xanthus, UniProt Q06911 1-111, looked up)
# chain: T1 sequence (Q06911 1-111)
# B7: CarS: antirepressor of Myxococcus xanthus (protein)
# chain: T1 sequence (Q06911 1-111)
# modifications: left off: H6, end not stated, cleaved
# Experiments:
# CarS [1] = molecular target: T1, CarS; assay: ITC titration with CarS; assay type: binding
# CarS [2] = molecular target: T1, CarS; conditions: cited from earlier work
# [3] = molecular target: P01, CarA α2 peptide (α2 segment plus the subsequent eight C-terminal residues) (Myxococcus xanthus); assay: ITC
# [4] = molecular target: P01, CarA α2 peptide (α2 segment plus the subsequent eight C-terminal residues) (Myxococcus xanthus); assay: ITC; remark: listed apart in the source
# [5] = molecular target: P01, CarA α2 peptide (α2 segment plus the subsequent eight C-terminal residues) (Myxococcus xanthus); assay: ITC; remark: listed apart in the source
# [6] = system: CarA or CarH N-terminal domain; conditions: cited from earlier work
# [7] = molecular target: P01, CarA α2 peptide (α2 segment plus the subsequent eight C-terminal residues) (Myxococcus xanthus); assay: ITC; remark: listed apart in the source
# [8] = molecular target: P02, CarA α2 peptide (α2 only) (Myxococcus xanthus); assay: ITC
# CarS [9] = molecular target: T1, CarS; assay: Analytical gel filtration, complex formation with CarS; assay type: binding; conditions: Superdex200, pH 7.5, mixture with CarS
# Method in brief: (§1)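 Superdex200 analytical size-exclusion HPLC in 50 mM phosphate pH 7.5, 2 mM β-mercaptoethanol and the required NaCl. Samples were 10–50 µM pure protein, or CarNt or CarHNt mixed with CarS or variant at equivalent concentrations. Flow was 0.4 ml/min with detection at 280, 235 and 220 nm. Peak fractions were identified by SDS–PAGE. Mr was taken from elution volume via log Mr = 7.64 – 0.209 Ve.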
# CarS antirepressor = molecular target: B6; assay: ITC
# [10] = molecular target: CHP01, CarHNt peptide equivalent to P01 (Myxococcus xanthus); assay: ITC
# [11] = molecular target: B5; assay: ITC
# CarANt = assay: Analytical gel filtration, complex formation with CarANt; assay type: binding, Myxococcus xanthus
# Method in brief: as §1
# [12] = Analytical gel filtration of pure proteins; assay type: physicochemical; conditions: Superdex200, 50 mM phosphate pH 7.5, 2 mM β-mercaptoethanol
# Method in brief: as §1
# CarA = assay: Yeast two-hybrid interaction with CarA; assay type: cell-based, Myxococcus xanthus; conditions: 30°C
# Method in brief: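 Yeast EGY48 carrying lacZ reporter pSH18-34 was cotransformed (lithium acetate) with LexA–CarA and B42–CarS or variant fusions. Equal-density cultures were spotted on galactose or glucose (basal fusion expression) plates with leucine, grown 1 day at 30°C, then overlaid with X-Gal agarose for 2–3 h (Gal) or ≥7 h (Glu). Interaction was scored by blue colour; single-hybrid cells served as controls.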
molecule,measurement,setting,value
Ac-GVRVELIRAWERRYGVLTPRRTP-NH2 [CHP01],Kd,CarS [1],690 ± 140 nM
same,ITC heat change / binding,"CarS [1]; ITC with CarS, pH 7.5","bind tightly to CarS, but with a KD somewhat higher than for P01"
same,N (binding stoichiometry),"CarS [1]; ITC, CarS, 25 °C, pH 7.5, 100 mM NaCl, 50 mM phosphate, 2 mM β-mercaptoethanol, 0.05% sodium azide, 20 µM CarANt or peptide titrated with 0.22 mM CarS, average of at least two independent titrations",0.91 ± 0.01
same,ΔH,"CarS [1]; ITC, CarS, 25 °C, pH 7.5, 100 mM NaCl, 50 mM phosphate, average of at least two independent titrations",−7.15 ± 0.17 kcalmol^−1
B1,Interaction of CarA variant with CarS,CarS [2],CarS-binding was not impaired
B2,Interaction of CarA variant with CarS,CarS [2],no apparent impairment in interactions with CarS
B3,Kd,[3],175 nM
same,dH,[3],-5.7 kcalmol^−1
same,stoichiometry N,[3],0.93
same,Kd,[4],200 nM
same,dH,[4],-10.9 kcalmol^−1
same,stoichiometry N,[4],0.89
same,Kd,[5],270 nM
same,dH,[5],-14.4 kcalmol^−1
same,stoichiometry N,[5],0.89
same,Complex formation stoichiometry,[6],forms a 1:1 complex
same,Kd,[7],150 nM
same,dH,[7],-8.46 kcalmol^−1
same,stoichiometry N,[7],0.92
same,Kd,[8],490 nM
same,dH,[8],-7.6 kcalmol^−1
same,stoichiometry N,[8],0.97
B4,Apparent Mr of complex with CarS,CarS [9],≈ 35 kDa
same,Complex formation with CarS,CarS [9],forms a 1:1 complex
B5,Kd,CarS antirepressor,12 ± 3 nM
B6,Kd,[10],690 nM
same,dH,[10],-7.15 kcalmol^−1
same,stoichiometry N,[10],0.91
same,Kd,[7],150 nM
same,dH,[7],-11.7 kcalmol^−1
same,stoichiometry N,[7],0.93
same,Kd,[8],300 nM
same,dH,[8],-12 kcalmol^−1
same,stoichiometry N,[8],1.07
same,dH,[11],-9.24 ± 0.02 kcalmol^−1
same,stoichiometry N,[11],0.94 ± 0.01
B7,Apparent Mr of complex/peak in mixture with CarANt,"CarANt; Superdex200, 50 mM phosphate pH 7.5, 2 mM β-mercaptoethanol, mixture with CarANt",30 ± 2 kDa
same,Complex formation with CarANt,"CarANt; Superdex200, pH 7.5, mixture with CarANt",formed a stable 1:1 complex
same,Apparent Mr of pure protein,[12],15.1 ± 0.8 kDa
same,"Two-hybrid blue color, galactose plates","CarA; galactose plates, X-gal overlay",turned blue within two hours
same,"Two-hybrid blue color, glucose plates","CarA; glucose plates (basal B42-fusion expression), X-gal 7–24 h",blue color
